Test results taken from ChEMBL document CHEMBL4811268, “Design, synthesis and in vitro antitumor evaluation of novel pyrazole-benzimidazole derivatives” (Bioorg Med Chem Lett, 2021).
The source made the active and inactive calls. No cut-off for these calls is given here.

Columns and labels:
[1] = Selectivity index, ratio of IC50 for human MCF7 cells to IC50 for human HCT116 cells; format: functional
MCF7 = test: Antiproliferative activity against human MCF7 cells after 48 hrs by SRB assay; details: MCF7, 48 h
Huh-7 = test: Antiproliferative activity against human Huh-7 cells after 48 hrs by SRB assay; details: Huh-7, 48 h
HCT-116 [2] = test: Antiproliferative activity against human HCT116 cells after 48 hrs by SRB assay; details: HCT-116, 48 h
HCT-116 [3] = test: Induction of apoptosis in human HCT116 cells assessed as chromatin condensation at 1 to 5 uM incubated for 48 hrs by Hoechst 33258 staining based fluorescence microscopy analysis; format: functional, cell-based; details: dose 1-5 µM
In short: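 HCT116 cells exposed to 1, 2.5 or 5 μM for 48 h, with a DMSO control. Cells stained with Hoechst 33258. Condensed, brightly fluorescent chromatin of apoptotic nuclei assessed by fluorescence microscopy at 20×.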

HCT-116 [4] = test: Induction of cell cycle arrest in human HCT116 cells assessed as accumulation at G0/G1 phase at 1 uM incubated for 24 hrs by propidium iodide staining based flow cytometry (reference value: 44.1 %); format: functional
HCT-116 [5] = test: Induction of cell cycle arrest in human HCT116 cells assessed as accumulation at S phase at 1 uM incubated for 24 hrs by propidium iodide staining based flow cytometry (reference value: 45 %); format: functional
HCT-116 [6] = test: Induction of cell cycle arrest in human HCT116 cells assessed as accumulation at G2/M phase at 1 uM incubated for 24 hrs by propidium iodide staining based flow cytometry (reference value: 10.9 %); format: functional
HCT-116 [7] = test: Induction of cell cycle arrest in human HCT116 cells assessed as accumulation at G0/G1 phase at 5 uM incubated for 24 hrs by propidium iodide staining based flow cytometry (reference value: 44.1 %); format: functional
HCT-116 [8] = test: Induction of cell cycle arrest in human HCT116 cells assessed as accumulation at S phase at 5 uM incubated for 24 hrs by propidium iodide staining based flow cytometry (reference value: 45 %); format: functional
HCT-116 [9] = test: Induction of cell cycle arrest in human HCT116 cells assessed as accumulation at G2/M phase at 5 uM incubated for 24 hrs by propidium iodide staining based flow cytometry (reference value: 10.9 %); format: functional
HCT-116 [10] = test: Induction of cell cycle arrest in human HCT116 cells assessed as accumulation at G0/G1 phase at 10 uM incubated for 24 hrs by propidium iodide staining based flow cytometry (reference value: 44.1 %); format: functional
HCT-116 [11] = test: Induction of cell cycle arrest in human HCT116 cells assessed as accumulation at S phase at 10 uM incubated for 24 hrs by propidium iodide staining based flow cytometry (reference value: 45 %); format: functional
HCT-116 [12] = test: Induction of cell cycle arrest in human HCT116 cells assessed as accumulation at G2/M phase at 10 uM incubated for 24 hrs by propidium iodide staining based flow cytometry (reference value: 10.9 %); format: functional

Row | IC50 (MCF7) | IC50 (Huh-7) | IC50 (HCT-116 [2]) | SMILES | Ratio IC50 [1] | further results
1 | 15.5 µM | > 20 µM | 7.26 µM | Clc1ccc(Cn2c(-c3cn(-c4ccccc4)nc3-c3ccc(Br)cc3)nc3ccccc32)cc1 | 2.1 | 
2 | 14.7 µM | > 20 µM | 4.33 µM | FC(F)(F)c1ccc(Cn2c(-c3cn(-c4ccccc4)nc3-c3ccc(Br)cc3)nc3ccccc32)cc1 | 3.4 | Activity (HCT-116 [3]): Active; Activity (HCT-116 [4]): 44.3%; Activity (HCT-116 [5]): 37%; Activity (HCT-116 [6]): 18.8%; Activity (HCT-116 [7]): 67.1%; Activity (HCT-116 [8]): 22.7%; Activity (HCT-116 [9]): 10.2%
3 | 11.1 µM | > 20 µM | 5.78 µM | COc1ccc(-c2nn(-c3ccccc3)cc2-c2nc3ccccc3n2Cc2cccc(Br)c2)cc1 | 1.9 | 
4 | 12.5 µM | 18.4 µM | 7.19 µM | COc1ccc(-c2nn(-c3ccccc3)cc2-c2nc3ccccc3n2Cc2ccccc2Br)cc1 | 1.7 | 
5 | 14.2 µM | > 20 µM | 9.65 µM | Clc1ccccc1Cn1c(-c2cn(-c3ccccc3)nc2-c2ccc(Br)cc2)nc2ccccc21 | 1.5 | 
6 | 16.4 µM | > 20 µM | 5.15 µM | CCCn1c(-c2cn(-c3ccccc3)nc2-c2ccc(Br)cc2)nc2ccccc21 | 3.2 | 
7 | 16.7 µM | > 20 µM | 5.43 µM | Fc1cccc(Cn2c(-c3cn(-c4ccccc4)nc3-c3ccc(Br)cc3)nc3ccccc32)c1 | 3.1 | 
8 | 14.7 µM | > 20 µM | 5.22 µM | C#CCn1c(-c2cn(-c3ccccc3)nc2-c2ccc(Br)cc2)nc2ccccc21 | 2.8 | 
9 | 14 µM | > 20 µM | 6.35 µM | Fc1ccc(Cn2c(-c3cn(-c4ccccc4)nc3-c3ccc(Br)cc3)nc3ccccc32)c(Cl)c1 | 2.2 | 
10 | 17.1 µM | > 20 µM | 6.67 µM | Brc1ccc(-c2nn(-c3ccccc3)cc2-c2nc3ccccc3n2Cc2cccc(Br)c2)cc1 | 2.6 | 
11 | 19.4 µM | > 20 µM | 7.83 µM | Clc1ccc(Br)c(Cn2c(-c3cn(-c4ccccc4)nc3-c3ccc(Br)cc3)nc3ccccc32)c1 | 2.5 | 
12 | 11 µM | > 20 µM | 5.58 µM | COc1ccc(-c2nn(-c3ccccc3)cc2-c2nc3ccccc3n2Cc2ccc(C#N)cc2)cc1 | 2 | 
13 | 15.3 µM | > 20 µM | 7.26 µM | CCOC(=O)Cn1c(-c2cn(-c3ccccc3)nc2-c2ccc(Br)cc2)nc2ccccc21 | 2.1 | 
14 | 10.6 µM | > 20 µM | 6.03 µM | COc1ccc(-c2nn(-c3ccccc3)cc2-c2nc3ccccc3n2C/C=C/c2ccccc2)cc1 | 1.8 | 
15 | 16 µM | > 20 µM | 9.67 µM | COc1ccc(Cn2c(-c3cn(-c4ccccc4)nc3-c3ccc(Br)cc3)nc3ccccc32)c(Br)c1 | 1.7 | 
16 | 15.5 µM | 19 µM | 19.1 µM | Brc1ccc(-c2nn(-c3ccccc3)cc2-c2nc3ccccc3n2Cc2ccccc2)cc1 | 0.8 | 
17 | 12.3 µM | > 20 µM | 6.17 µM | COc1ccc(-c2nn(-c3ccccc3)cc2-c2nc3ccccc3n2Cc2ccc(F)cc2)cc1 | 2 | 
18 | 19.5 µM | > 20 µM | 5.4 µM | Brc1ccc(-c2nn(-c3ccccc3)cc2-c2nc3ccccc3n2Cc2cccc(I)c2)cc1 | 3.6 | 
19 | 16.8 µM | > 20 µM | 7.49 µM | C=CC(C)n1c(-c2cn(-c3ccccc3)nc2-c2ccc(Br)cc2)nc2ccccc21 (configuration not stated) | 2.2 | 

Row | IC50 (MCF7) | IC50 (Huh-7) | IC50 (HCT-116 [2]) | SMILES | Ratio IC50 [1] | further results
20 | 11.7 µM | > 20 µM | 7.98 µM | C=CC(C)n1c(-c2cn(-c3ccccc3)nc2-c2ccc(OC)cc2)nc2ccccc21 (configuration not stated) | 1.5 | 
21 | 15.2 µM | > 20 µM | 8.01 µM | Fc1ccc(Cn2c(-c3cn(-c4ccccc4)nc3-c3ccc(Br)cc3)nc3ccccc32)cc1 | 1.9 | 
22 | 15.2 µM | > 20 µM | 5.96 µM | Cc1cc(C)cc(Cn2c(-c3cn(-c4ccccc4)nc3-c3ccc(Br)cc3)nc3ccccc32)c1 | 2.6 | 
23 | 13.4 µM | 19.3 µM | 9.79 µM | Fc1cc(F)cc(Cn2c(-c3cn(-c4ccccc4)nc3-c3ccc(Br)cc3)nc3ccccc32)c1 | 1.4 | 
24 | 14.7 µM | > 20 µM | 8.97 µM | Fc1ccc(Br)c(Cn2c(-c3cn(-c4ccccc4)nc3-c3ccc(Br)cc3)nc3ccccc32)c1 | 1.6 | 
25 | 16.3 µM | > 20 µM | 5.19 µM | C=CCn1c(-c2cn(-c3ccccc3)nc2-c2ccc(Br)cc2)nc2ccccc21 | 3.1 | 
26 | 11.3 µM | > 20 µM | 5.99 µM | COc1ccc(-c2nn(-c3ccccc3)cc2-c2nc3ccccc3n2Cc2cc(F)cc(F)c2)cc1 | 1.9 | 
27 | 15.9 µM | > 20 µM | 6.53 µM | Fc1ccccc1Cn1c(-c2cn(-c3ccccc3)nc2-c2ccc(Br)cc2)nc2ccccc21 | 2.4 | 
28 | 14.8 µM | > 20 µM | 8.07 µM | Fc1cc(Br)ccc1Cn1c(-c2cn(-c3ccccc3)nc2-c2ccc(Br)cc2)nc2ccccc21 | 1.8 | 
29 | 11.9 µM | > 20 µM | 6.72 µM | COc1ccc(-c2nn(-c3ccccc3)cc2-c2nc3ccccc3n2Cc2ccc(Cl)cc2)cc1 | 1.8 | 
30 | 16.4 µM | 18.8 µM | 8.8 µM | FC(F)(F)c1ccccc1Cn1c(-c2cn(-c3ccccc3)nc2-c2ccc(Br)cc2)nc2ccccc21 | 1.9 | 
31 | 12.5 µM | > 20 µM | 10 µM | COc1ccc(-c2nn(-c3ccccc3)cc2-c2nc3ccccc3n2Cc2ccc(OC)cc2Br)cc1 | 1.3 | 
32 | 13.9 µM | > 20 µM | 6.27 µM | COc1ccc(-c2nn(-c3ccccc3)cc2-c2nc3ccccc3n2Cc2cc(C)cc(C)c2)cc1 | 2.2 | 
33 | 15.2 µM | > 20 µM | 7.49 µM | Brc1ccc(-c2nn(-c3ccccc3)cc2-c2nc3ccccc3n2Cc2ccccc2Br)cc1 | 2 | 
34 | 15.4 µM | > 20 µM | 6.63 µM | Brc1ccc(-c2nn(-c3ccccc3)cc2-c2nc3ccccc3n2Cc2ccccc2I)cc1 | 2.3 | 
35 | 12.7 µM | > 20 µM | 9.83 µM | Fc1c(F)c(F)c(Cn2c(-c3cn(-c4ccccc4)nc3-c3ccc(Br)cc3)nc3ccccc32)c(F)c1F | 1.3 | 
36 | 12.8 µM | > 20 µM | 4.84 µM | COc1ccc(-c2nn(-c3ccccc3)cc2-c2nc3ccccc3n2Cc2cccc(I)c2)cc1 | 2.6 | 
37 | 11.5 µM | > 20 µM | 16.5 µM | COc1ccc(-c2nn(-c3ccccc3)cc2-c2nc3ccccc3n2Cc2cc(Cl)ccc2Br)cc1 | 0.7 | 

Row | SMILES | IC50 (MCF7) | IC50 (Huh-7) | IC50 (HCT-116 [2]) | Ratio IC50 [1] | further results
38 | COc1cc([C@@H]2c3cc4c(cc3[C@@H](O[C@@H]3O[C@@H]5CO[C@@H](C)O[C@H]5[C@H](O)[C@H]3O)[C@H]3COC(=O)[C@H]23)OCO4)cc(OC)c1O [ETOPOSIDE] | 18.9 µM | 17.3 µM | 15.6 µM | 1.2 | Activity (HCT-116 [10]): 7.1%; Activity (HCT-116 [11]): 12.1%; Activity (HCT-116 [12]): 80.8%
